Most compounds without a hit are left out; they make up all but 1% or so of the library.
FXIIa inh mix: human factor XIIa inhibitors, primary screen, biochemical, pooled compound mixtures, fluorogenic substrate | Coagulation factor XII (Homo sapiens), P00748 | purified FXIIa | inhibition, % at 5 µM | hit rate 0.2% among 62,000;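 note: 0% = enzyme without compound and 100% = no enzyme blank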
AP ELISA ortho: alternative complement pathway inhibitors, primary screen, biochemical, ELISA, human serum, orthogonally pooled compounds; inhibition, % at 5 µM; LPS-coated ELISA, C3 deposition; tested in compound mixtures; hit rate 0.08% among 62,000; AID 1235, 2008;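 active = inhibition above 30% in each of the two pooled mixtures holding the compound, so the lower value exceeds 30%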;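 note: 0% = serum in Mg-EGTA without compound and 100% = EDTA serum blank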
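Assay system: human serum alternative complement pathway, C3 deposition on LPS-coated wells; Dosing: 5 µM per compound in ten-compound mixtures; Detection: Anti-C3 ELISA, OD 450 nm; Buffer or medium: Mg2+-EGTA GVB++ buffer containing human serum at 1:15 dilution; Timing: 1 h at 37 °C; Replication: two different pools per compound.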
BAP1 inh: inhibitors of BAP1 deubiquitinase, primary screen, biochemical, Ub-AMC fluorescence, kinetic. Ubiquitin carboxyl-terminal hydrolase BAP1 (Homo sapiens), Q92560. recombinant BAP1, Ub-AMC hydrolysis fluorescence kinetic; hits give low values. calls only at 20 µM. hit rate 0.48% among 72,000. AID 436, 2006;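 active = activity remaining at or below 50% of control, provided the compound also passes the data quality filters; inactive = the rest, including low values that fail the filters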;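 note: 100% = DMSO wells rate and 0% = substrate alone blank rate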
HePTP inhibitor: inhibitors of human HePTP phosphatase, primary screen, biochemical, absorbance, leukemia target. AID 521, 2006. inhibition, % at 20 µM. recombinant HePTP phosphatase activity, OD absorbance. hit rate 0.64% among 110,000. Tyrosine-protein phosphatase non-receptor type 7 (Homo sapiens), P35236; in the data active = inhibition above about 50%;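 note: plate controls were vehicle for no effect and reference inhibitor for full effect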
Target sequence (P35236 whole entry, looked up): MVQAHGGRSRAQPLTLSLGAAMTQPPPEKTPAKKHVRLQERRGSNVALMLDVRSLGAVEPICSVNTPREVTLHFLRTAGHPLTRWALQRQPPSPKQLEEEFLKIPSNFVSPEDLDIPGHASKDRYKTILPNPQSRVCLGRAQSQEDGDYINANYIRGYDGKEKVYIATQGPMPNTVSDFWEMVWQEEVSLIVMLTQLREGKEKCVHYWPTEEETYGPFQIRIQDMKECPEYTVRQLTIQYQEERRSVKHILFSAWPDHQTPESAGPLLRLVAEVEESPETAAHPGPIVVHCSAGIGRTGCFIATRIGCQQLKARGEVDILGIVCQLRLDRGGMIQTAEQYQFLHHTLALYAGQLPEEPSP
FXIa inh mix: FXIa protease inhibitors in compound pools, primary screen, biochemical, 10-compound mixtures; Coagulation factor XI (Homo sapiens), P03951; purified FXIa, fluorogenic substrate, pooled mixtures; inhibition, % at 5 µM; hit rate 0.19% among 62,000; AID 680, 2007;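 note: each value is inhibition by a whole ten-compound pool holding the compound; 0% = enzyme with no mixture and 100% = wells lacking enzyme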
* = called active by the depositor; i = inactive; / = no result given; + = active, no number. Cut-off read from the data, not from the text of the source, unless noted: active = inhibition above about 20% (passing the limit was not always enough); inactive = the rest.

SMILES	FXIIa inh mix	AP ELISA ortho	BAP1 inh	HePTP inhibitor	FXIa inh mix
O=C(Nc1nc(-c2ccccc2)cs1)c1ccc(Cl)cc1Cl	/	/	/	-11	/
O=C(O)CCN1C(=O)/C(=C\C(Cl)=C/c2ccc([N+](=O)[O-])cc2)SC1=S	/	/	/	102*	/
Cc1c(C(=O)Nc2cccc(-c3nc4ncccc4o3)c2)cccc1[N+](=O)[O-]	/	/	/	-4	/
CC1=NN(c2ccc(Cl)c(C(=O)O)c2)C(=O)/C1=C\c1ccco1	/	/	/	73*	/
O=C(NCCN1CCN(C(=O)c2cccs2)CC1)c1cccs1	6	10	i	16	-11
Cc1cccc(N2C(=O)/C(=C/c3ccccc3[N+](=O)[O-])SC2=S)c1	/	/	/	2	/
COc1ccc(OC)c(-c2cc(C(=O)Nc3c(C)nn(Cc4ccccc4)c3C)no2)c1	9	12	/	11	20*
O=C(CSc1ccccn1)Nc1ccc2c(c1)C(=O)c1ccccc1C2=O	/	/	/	105*	/
O=C(Nc1ccc2nn(-c3ccccc3)nc2c1)c1ccc(Br)o1	9	5	i	8	1
O=C(N/N=C\c1cc(Cl)cc([N+](=O)[O-])c1O)c1ccc(Br)cc1	/	/	/	65*	/
O=C(Nc1ccc2nn(-c3ccc(F)cc3)nc2c1)c1ccc(Br)o1	/	/	/	81*	/
COc1cc2c(cc1NC(=O)COc1ccc(Cl)cc1C)oc1ccccc12	/	/	/	2	/
N=C1S/C(=C\c2ccc3c(c2)OCO3)C(=O)N1c1ccc(F)cc1	/	/	/	35	/
O=CN(Cc1ccco1)C1(C(=O)NC2CCCCC2)CCCCC1	33*	-1	i	8	9
Cn1c(=O)c2cc(NC(=O)c3ccccc3Cl)c(=O)oc2n(C)c1=O	1	21	/	6	33*
Cc1cc(OCC(O)CN2CCN(Cc3ccccc3)CC2)cc(C)c1Cl (stereo unspecified)	/	/	/	12	/
O=C(Nc1cccc2ccccc12)c1cc(-c2ccco2)nc2ccccc12	/	/	/	102*	/
CCOc1ccc(C2C=C(c3ccc(C)cc3)Nc3nnnn32)cc1 (stereo unspecified)	4	19	i	2	8
Cc1cccc(N2CCN(C(=O)CCn3c(=S)[nH]c4cc5c(cc4c3=O)OCO5)CC2C)c1 (stereo unspecified)	45*	11	i	6	5
COc1ccc(COC(=O)C2=C(C)NC3=C(C(=O)CCC3)C2c2ccccc2C(F)(F)F)cc1 (stereo unspecified)	/	/	i	/	/
Cc1c(Cl)cccc1-n1ncnc1-c1cccc(Cl)c1	/	/	/	-7	/
Cc1ccc(NS(=O)(=O)c2cccs2)cc1	/	/	i	/	/
O=C1OC(c2ccccc2F)=N/C1=C\c1ccc(Br)cc1	/	/	/	9	/
Cc1c(C#N)c(N)c(C(=O)c2ccccc2)n1-c1ccccc1	/	/	/	70*	/
O=C(O)CCC(=O)Nc1sc2c(c1C(=O)Nc1ccccc1)CCCC2	/	/	i	10	/
SMILES	FXIIa inh mix	AP ELISA ortho	BAP1 inh	HePTP inhibitor	FXIa inh mix
O=C(O)CCCN1C(=O)/C(=C\c2ccc(-c3cccc([N+](=O)[O-])c3)o2)SC1=S	/	/	/	97*	/
CCOP(=O)(CC(=O)O)c1ccccc1 (stereo unspecified)	/	/	/	-2	/
Cc1ccc(S(=O)(=O)/N=C(\c2ccccc2)N(C)C)cc1	/	/	/	-8	/
O=C1CSC(c2ccc([N+](=O)[O-])cc2)N1CCc1ccccc1 (stereo unspecified)	/	/	i	/	/
O=C1c2cccc3cccc(c23)C(=O)N1CCOc1ccccc1Cl	/	/	/	-19	/
O=C1NC(=S)N/C1=C/c1ccc(OCc2cccc(C(=O)O)c2)cc1	/	/	/	103*	/
Cc1cc(C23CC4CC(C2)CC(c2cc(C)c(S(N)(=O)=O)c(C)c2)(C4)C3)cc(C)c1S(N)(=O)=O	/	/	/	4	/
COc1ccc(OC)c(NC(=S)NC(NC(=O)c2ccccc2Cl)C(Cl)(Cl)Cl)c1 (stereo unspecified)	/	/	/	104*	/
CC(=O)Nc1ccc(NS(=O)(=O)c2ccc(F)cc2)cc1	/	/	/	0	/
O=C(NC(=S)NC1CCSC1=O)c1ccco1 (stereo unspecified)	/	/	/	103*	/
COc1cc(C=O)ccc1OCCN1CCOCC1	/	/	/	103*	/
O=C1NC(=S)NC(=O)C1=Cc1cc(Br)c(Sc2ccc(Cl)cc2)o1	/	/	/	76*	/
O=C(NCc1ccco1)c1cc(-c2ccco2)nc2ccccc12	/	/	/	103*	/
O=C1N=c2ccccc2=C1c1sc(Nc2ccc(O)cc2)nc1O	/	/	/	104*	/
CCOc1ccc(NC(=O)c2c(NC(=O)c3ccc([N+](=O)[O-])cc3)sc3c2CCCC3)cc1	/	/	/	4	/
CCOC(=O)c1c(C)oc2c1c(/C=N/c1ccccn1)c(O)c1ccccc12	69*	11	i	1	9
O=C(Nc1cccc(Cl)c1)c1cccc(NC(=S)Nc2ccccc2)c1	/	/	/	8	/
O=C(Cc1ccc(F)cc1F)Nc1cccc2ccccc12	/	/	/	3	/
COc1ccc(C)cc1NC(=O)COc1ccc(Cl)cc1C	/	/	/	11	/
C=CCNC(=O)C(=O)Nc1ccc(C)cc1	/	/	/	4	/
CN(C)C1=C(C#N)C(C2CCCCC2=O)c2c(c3ccccc3n2C)N1c1ccc([N+](=O)[O-])cc1 (stereo unspecified)	/	/	/	104*	/
Cc1ccc(N2C(=O)/C(=C\c3ccc(-c4ccc(Cl)c(C(=O)O)c4)o3)C(=O)NC2=S)cc1	/	/	/	66*	/
O=C(NCCc1ccccc1)c1noc2c1CCc1ccccc1-2	8	2	i	6	36*
O=C(N/N=C/c1cc(Cl)cc([N+](=O)[O-])c1O)c1ccc2c(c1)OCO2	/	/	/	103*	/
Nc1c2c3c(c(Cl)ccc3[nH]c1=O)C(=O)c1ccccc1-2	/	/	/	103*	/
SMILES	FXIIa inh mix	AP ELISA ortho	BAP1 inh	HePTP inhibitor	FXIa inh mix
COC(=O)c1cc(C(=O)NC2CCSC2=O)cc([N+](=O)[O-])c1 (stereo unspecified)	/	/	/	102*	/
CCCCOc1ccc(C(=O)N2c3ccccc3CC2C)cc1 (stereo unspecified)	/	/	/	104*	/
O=C(Nc1cccc(Cl)c1)c1cccc(NC(=S)Nc2ccc(F)cc2)c1	/	/	/	104*	/
CCOC(=O)C(CC)Oc1ccc2ccc(=O)oc2c1 (stereo unspecified)	/	/	/	6	/
CC1CN(Cc2c(O)ccc3c4c(c(=O)oc23)CCC4)CC(C)O1 (stereo unspecified)	/	/	/	5	/
COc1cc(NC(=O)c2nn3c(C(F)(F)F)cc(-c4ccccc4)nc3c2Br)c(OC)cc1Cl	/	/	/	6	/
COC(=O)c1ccc(-c2ccc(/C=C3\C(=O)NN(c4ccccc4)C3=O)o2)cc1	/	/	/	4	/
O=C(O)CCCCCN1C(=O)C(=O)/C(=C(/O)c2ccc([N+](=O)[O-])cc2)C1c1ccc2c(c1)OCO2 (stereo unspecified)	/	/	/	104*	/
S=C(c1ccc(-c2ccc(Cl)cc2Cl)o1)N1CCN(c2ccccc2)CC1	/	/	/	11	/
COc1cccc(-c2nnn(CC(=O)NC3CCCC3)n2)c1OC	6	1	i	7	22*

From PubChem BioAssay
